Assay [1] has as its target T1, Hypoxia inducible factors; HIF-1-alpha, HIF-2-alpha (Homo sapiens, UniProt Q16665+Q99814). Description: Inhibition of hypoxia-induced HIF1 transcriptional activation in human U251-pGL3 cells at 30 uM by luciferase reporter assay. The class given is cell-based. In a few lines:
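Counter-screen in U251-pGL3 cells, where firefly luciferase is driven by the SV40 promoter/enhancer, run in parallel with the HRE reporter assay. Cells incubated with compound under hypoxia (1% O2), then lysed and luciferase luminescence read. Data normalized to vehicle; triplicate.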

Assay [2] can be described thus: Decrease in protein expression of HIF1-alpha in human U251-HRE cells under hypoxic condition at 30 uM. Format: functional, cell-based. In a few lines: (§1)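 U251-HRE cells (1 × 10^5) plated in six-well plates, treated after 24 h for 4 h under hypoxia; normoxic and compound-free hypoxic lanes included. Lysis in PBS/0.1% NP-40 with sonication, 100 µg protein on 12.5% polyacrylamide gels. Probed with monoclonal anti-HIF-1α and anti-VEGF (1:500), β-tubulin (1:10000) loading control, HRP anti-mouse secondary, ECL detection.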

Assay [3] concerns the target T1, Hypoxia inducible factors; HIF-1-alpha, HIF-2-alpha. Description: Inhibition of hypoxia-induced HIF1 transcriptional activation in human U251-HRE cells by luciferase reporter assay. The class given is cell-based. In a few lines: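 Stably transfected U251 glioma cells carrying a luciferase reporter driven by three HRE copies, seeded 10000/well and grown 24 h. Compounds in 2-propanol were tested at 1–100 µM for 16 h at 1% O2/5% CO2/94% N2. Cells were lysed and Bright-Glo luminescence read, normalized to vehicle, with ≥15-fold hypoxic induction required. EC50 derived from dose–response; triplicate.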
(In a reporter assay the amount or activity of a reporter protein is the signal.)

The next assay deals with MDA-MB-231. As to the kind of experiment: Antiinvasive activity against human MDA-MB-231 cells. Format: functional, cell-based.
Assay [4] is described as follows: Decrease in protein expression of VEGF in human U251-HRE cells under hypoxic condition at 30 uM. The class given is functional, cell-based. The method, boiled down: as §1
A short description of assay [5]: Cytotoxicity against human U251-HRE cells at 100 uM after 16 hrs by MTT assay. Format: functional. In a few lines: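 U251-HRE glioma cells seeded 10000/well, left 24 h, then exposed to compound 16 h at 37 °C under normoxia (the hypoxic arm ran 24 h in a hypoxic incubator). Medium replaced with fresh medium plus 20 µL MTT (1.5 mg/mL) for 3 h, formazan dissolved in DMSO, absorbance read at 570 nm. Percent cytotoxicity from treated vs control A570; triplicate, SE.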
(Formazan colour is commonly taken as a measure of viable cells.)

A word on the EC50: it is the concentration giving half of the maximal effect. The term inhibition denotes the drop in the measured response relative to a control, in per cent. Low values mean a weak effect, high ones a strong effect.

SMILES strings stand for the structures. Activity calls are given as the source filed them. The calls are words filed in the database; no cut-off is given here.

As to `C[C@@]12CC[C@H]3[C@]4(CCC[C@]3(C)C(=O)OC4)[C@H]1CC[C@](C)(O)[C@H]2Cc1cc(O)ccc1O`, in assay [1], the result was inactive. Further, the outcome in assay [2] and in assay [4] was Active. The results for the EC50 (in assay [3]; in the assay on MDA-MB-231) were 6 µM and 16 µM, respectively.
Regarding `C[C@@]12CC[C@H]3[C@]4(CCC[C@]3(C)C(=O)OC4)[C@H]1CC[C@]1(C)Oc3ccc(O)cc3C[C@@H]21`, the inhibition at 100 µM in assay [5] came out at 17%. In addition, the result in assay [1] was inactive. Further, the result in assay [2] and in assay [4] was Active. The EC50 in assay [3] is 8 µM.
In the case of `C[C@@]12CC[C@H]3[C@](C)(CCC[C@]3(C)C(=O)O)[C@H]1CC[C@]1(C)Oc3ccc(O)cc3C[C@@H]21`, the outcome in assay [1] was inactive. Besides, the outcome in assay [2] and in assay [4] was Active. This compound gave an EC50 in assay [3] of 13 µM.

(Values after ChEMBL document CHEMBL1143253, “Strongylophorines: natural product inhibitors of hypoxia-inducible factor-1 transcriptional pathway” (J Med Chem, 2008).)
